The source made the active and inactive calls. No cut-off for these calls is given here.
Columns and labels:
[1] = target: Tyrosine-protein kinase CSK (Homo sapiens) (UniProt P41240); test: Residual activity of CSK (unknown origin) at 10 uM incubated for 30 mins in presence of [gamma-33P]ATP by multidrop micro reagent based assay relative to control
[2] = target: RAC-beta serine/threonine-protein kinase (Homo sapiens) (UniProt P31751); test: Inhibition of PKBbeta (unknown origin) at 10 uM incubated for 30 mins in presence of [gamma-33P]ATP by multidrop micro reagent based assay relative to control; values are per cent of control
[3] = target: Serine/threonine-protein kinase 26 (Homo sapiens) (UniProt Q9P289); test: Inhibition of MST4 (unknown origin) at 10 uM incubated for 30 mins in presence of [gamma-33P]ATP by multidrop micro reagent based assay relative to control
In short: (§1)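 Single-concentration screen across a panel of 85 protein kinases. Activity is expressed as a percentage of control incubations run without inhibitor.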

[4] = target: T1, MAP kinase-activated protein kinase 5 (Homo sapiens) (UniProt Q8IW41); test: Inhibition of PRAK (unknown origin) at 10 uM incubated for 30 mins in presence of [gamma-33P]ATP by multidrop micro reagent based assay relative to control; values are per cent of control
T1 sequence (whole entry): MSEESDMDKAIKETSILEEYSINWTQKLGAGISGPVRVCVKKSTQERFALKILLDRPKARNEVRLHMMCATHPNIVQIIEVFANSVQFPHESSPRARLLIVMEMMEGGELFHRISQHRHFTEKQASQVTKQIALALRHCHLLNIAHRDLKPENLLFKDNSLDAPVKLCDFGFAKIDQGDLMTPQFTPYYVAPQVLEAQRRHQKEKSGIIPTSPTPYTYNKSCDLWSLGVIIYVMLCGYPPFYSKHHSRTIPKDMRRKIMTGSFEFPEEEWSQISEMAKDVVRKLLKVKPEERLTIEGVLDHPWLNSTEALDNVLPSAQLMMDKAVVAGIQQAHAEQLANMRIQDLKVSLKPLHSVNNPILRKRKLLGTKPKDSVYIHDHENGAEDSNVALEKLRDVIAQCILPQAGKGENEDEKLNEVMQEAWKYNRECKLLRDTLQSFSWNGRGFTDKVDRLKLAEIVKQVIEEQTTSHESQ

[5] = target: Calcium/calmodulin-dependent protein kinase kinase 2 (Homo sapiens) (UniProt Q96RR4); test: Residual activity of CaMKKbeta (unknown origin) at 10 uM incubated for 30 mins in presence of [gamma-33P]ATP by multidrop micro reagent based assay relative to control
[6] = target: Mitogen-activated protein kinase kinase kinase 11 (Homo sapiens) (UniProt Q16584); test: Inhibition of MLK3 (unknown origin) at 10 uM incubated for 30 mins in presence of [gamma-33P]ATP by multidrop micro reagent based assay relative to control
[7] = target: Leucine-rich repeat serine/threonine-protein kinase 2 (Homo sapiens, UniProt Q5S007); test: Inhibition of LRRK2 (unknown origin) at 10 uM incubated for 30 mins in presence of [gamma-33P]ATP by multidrop micro reagent based assay relative to control
[8] = target: Dual specificity tyrosine-phosphorylation-regulated kinase 1A (Homo sapiens) (UniProt Q13627); test: Inhibition of DYRK1A (unknown origin) at 10 uM incubated for 30 mins in presence of [gamma-33P]ATP by multidrop micro reagent based assay relative to control; values are per cent of control
[9] = target: Maternal embryonic leucine zipper kinase (Homo sapiens) (UniProt Q14680); test: Inhibition of MELK (unknown origin) at 10 uM incubated for 30 mins in presence of [gamma-33P]ATP by multidrop micro reagent based assay relative to control; values are per cent of control
[10] = target: Serine/threonine-protein kinase N2 (Homo sapiens) (UniProt Q16513); test: Inhibition of PRK2 (unknown origin) at 10 uM incubated for 30 mins in presence of [gamma-33P]ATP by multidrop micro reagent based assay relative to control
In short: as §1

[11] = target: Ephrin type-A receptor 2 (Homo sapiens) (UniProt P29317); test: Inhibition of EPH A2 (unknown origin) at 10 uM incubated for 30 mins in presence of [gamma-33P]ATP by multidrop micro reagent based assay relative to control; values are per cent of control
[12] = target: Insulin-like growth factor 1 receptor (Homo sapiens) (UniProt P08069); test: Inhibition of IGF-1R (unknown origin) at 10 uM incubated for 30 mins in presence of [gamma-33P]ATP by multidrop micro reagent based assay relative to control
[13] = target: Tyrosine-protein kinase SYK (Homo sapiens) (UniProt P43405); test: Inhibition of SYK (unknown origin) at 10 uM incubated for 30 mins in presence of [gamma-33P]ATP by multidrop micro reagent based assay relative to control; values are per cent of control
[14] = target: Leucine-rich repeat serine/threonine-protein kinase 2 (Homo sapiens, UniProt Q5S007, G2019S); test: Inhibition of GST-tagged LRRK2 G2019S mutant (1326 to 2527 residues) (unknown origin) in presence of ATP
[15] = target: MAP kinase-activated protein kinase 2 (Homo sapiens) (UniProt P49137); test: Inhibition of MAPKAPK2 (unknown origin) at 1 uM incubated for 30 mins in presence of [gamma-33P]ATP by multidrop micro reagent based assay relative to control; values are per cent of control
[16] = target: Dual specificity tyrosine-phosphorylation-regulated kinase 1A (Homo sapiens) (UniProt Q13627); test: Inhibition of DYRK1A (unknown origin) at 1 uM incubated for 30 mins in presence of [gamma-33P]ATP by multidrop micro reagent based assay relative to control; values are per cent of control
[17] = target: Leucine-rich repeat serine/threonine-protein kinase 2 (Mus musculus) (UniProt Q5S006); test: Inhibition of LRRK2 in mouse Swiss-3T3 cells at 10 uM using Nictide as substrate by immunoblot analysis; assay type: cell-based
[18] = target: Serine/threonine-protein kinase 26 (Homo sapiens) (UniProt Q9P289); test: Inhibition of MST4 (unknown origin) at 1 uM incubated for 30 mins in presence of [gamma-33P]ATP by multidrop micro reagent based assay relative to control
[19] = target: 3-phosphoinositide-dependent protein kinase 1 (Homo sapiens) (UniProt O15530); test: Inhibition of PDK1 (unknown origin) at 1 uM incubated for 30 mins in presence of [gamma-33P]ATP by multidrop micro reagent based assay relative to control; values are per cent of control
Chain of 3-phosphoinositide-dependent protein kinase 1 (Homo sapiens) (O15530 whole entry, looked up): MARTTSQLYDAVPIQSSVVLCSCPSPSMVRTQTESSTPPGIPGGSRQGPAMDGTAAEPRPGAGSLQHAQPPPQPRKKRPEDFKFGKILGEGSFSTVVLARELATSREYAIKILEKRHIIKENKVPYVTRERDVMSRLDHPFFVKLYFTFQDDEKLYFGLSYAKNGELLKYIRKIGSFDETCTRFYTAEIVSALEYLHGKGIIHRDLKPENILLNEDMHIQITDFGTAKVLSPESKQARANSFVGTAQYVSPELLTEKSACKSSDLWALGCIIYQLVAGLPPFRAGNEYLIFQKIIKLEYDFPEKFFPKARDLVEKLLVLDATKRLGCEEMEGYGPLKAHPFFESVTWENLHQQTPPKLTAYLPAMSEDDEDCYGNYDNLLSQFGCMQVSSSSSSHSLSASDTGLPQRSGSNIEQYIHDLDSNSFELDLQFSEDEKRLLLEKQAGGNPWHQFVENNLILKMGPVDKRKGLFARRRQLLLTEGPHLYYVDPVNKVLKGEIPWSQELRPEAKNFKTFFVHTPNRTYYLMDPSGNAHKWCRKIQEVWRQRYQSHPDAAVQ

Chain of Serine/threonine-protein kinase 26 (Homo sapiens) (Q9P289 2-416 limits assumed): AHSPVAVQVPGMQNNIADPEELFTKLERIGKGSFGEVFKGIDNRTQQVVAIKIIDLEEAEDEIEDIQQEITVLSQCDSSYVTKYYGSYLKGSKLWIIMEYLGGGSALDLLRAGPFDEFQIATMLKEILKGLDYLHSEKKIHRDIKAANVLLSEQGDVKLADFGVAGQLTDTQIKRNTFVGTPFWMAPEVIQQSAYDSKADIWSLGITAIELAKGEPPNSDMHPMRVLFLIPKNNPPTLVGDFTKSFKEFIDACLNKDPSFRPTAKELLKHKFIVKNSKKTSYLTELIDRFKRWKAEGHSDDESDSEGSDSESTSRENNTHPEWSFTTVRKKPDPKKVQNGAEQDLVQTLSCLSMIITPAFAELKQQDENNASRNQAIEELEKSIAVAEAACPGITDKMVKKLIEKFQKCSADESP
Chain of RAC-beta serine/threonine-protein kinase (Homo sapiens) (P31751 whole entry): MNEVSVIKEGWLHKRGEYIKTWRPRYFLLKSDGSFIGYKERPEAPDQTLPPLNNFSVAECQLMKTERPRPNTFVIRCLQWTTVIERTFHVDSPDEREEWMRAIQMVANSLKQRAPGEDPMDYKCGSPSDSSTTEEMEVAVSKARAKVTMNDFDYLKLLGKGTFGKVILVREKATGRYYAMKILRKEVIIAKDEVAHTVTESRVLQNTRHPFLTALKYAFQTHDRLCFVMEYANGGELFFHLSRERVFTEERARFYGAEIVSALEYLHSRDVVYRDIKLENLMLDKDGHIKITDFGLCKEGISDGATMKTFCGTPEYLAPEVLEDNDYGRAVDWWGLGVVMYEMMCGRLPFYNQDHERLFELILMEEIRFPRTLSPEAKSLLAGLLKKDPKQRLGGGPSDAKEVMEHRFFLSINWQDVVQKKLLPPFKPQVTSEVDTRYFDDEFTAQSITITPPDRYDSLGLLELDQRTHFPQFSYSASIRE
Chain of Ephrin type-A receptor 2 (Homo sapiens) (P29317 whole entry): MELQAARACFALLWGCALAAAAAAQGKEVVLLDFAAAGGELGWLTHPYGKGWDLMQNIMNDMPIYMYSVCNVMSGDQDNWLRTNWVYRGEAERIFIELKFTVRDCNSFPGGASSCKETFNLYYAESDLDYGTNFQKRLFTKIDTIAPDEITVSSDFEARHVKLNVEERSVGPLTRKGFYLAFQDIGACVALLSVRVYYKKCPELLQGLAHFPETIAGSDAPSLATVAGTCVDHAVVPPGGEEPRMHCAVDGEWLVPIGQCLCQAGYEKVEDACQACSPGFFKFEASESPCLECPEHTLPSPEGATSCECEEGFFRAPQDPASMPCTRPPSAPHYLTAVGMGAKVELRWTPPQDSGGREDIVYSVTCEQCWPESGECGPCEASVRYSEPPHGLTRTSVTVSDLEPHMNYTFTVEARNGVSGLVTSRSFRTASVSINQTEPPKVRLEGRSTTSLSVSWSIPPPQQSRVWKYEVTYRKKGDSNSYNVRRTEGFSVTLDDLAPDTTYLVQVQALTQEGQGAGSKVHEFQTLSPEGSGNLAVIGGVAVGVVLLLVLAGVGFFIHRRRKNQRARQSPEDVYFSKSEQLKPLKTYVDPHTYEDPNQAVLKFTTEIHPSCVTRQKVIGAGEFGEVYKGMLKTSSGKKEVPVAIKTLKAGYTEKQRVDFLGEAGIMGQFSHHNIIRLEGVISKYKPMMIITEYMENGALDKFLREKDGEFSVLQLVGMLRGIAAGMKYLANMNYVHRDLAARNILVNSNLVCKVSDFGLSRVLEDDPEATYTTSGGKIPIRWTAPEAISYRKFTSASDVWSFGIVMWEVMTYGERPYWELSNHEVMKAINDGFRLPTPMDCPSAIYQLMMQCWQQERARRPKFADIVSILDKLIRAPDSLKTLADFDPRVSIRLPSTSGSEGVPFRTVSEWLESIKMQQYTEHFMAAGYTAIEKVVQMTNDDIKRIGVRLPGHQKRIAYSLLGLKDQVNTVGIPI
Chain of Mitogen-activated protein kinase kinase kinase 11 (Homo sapiens) (Q16584 whole entry, looked up): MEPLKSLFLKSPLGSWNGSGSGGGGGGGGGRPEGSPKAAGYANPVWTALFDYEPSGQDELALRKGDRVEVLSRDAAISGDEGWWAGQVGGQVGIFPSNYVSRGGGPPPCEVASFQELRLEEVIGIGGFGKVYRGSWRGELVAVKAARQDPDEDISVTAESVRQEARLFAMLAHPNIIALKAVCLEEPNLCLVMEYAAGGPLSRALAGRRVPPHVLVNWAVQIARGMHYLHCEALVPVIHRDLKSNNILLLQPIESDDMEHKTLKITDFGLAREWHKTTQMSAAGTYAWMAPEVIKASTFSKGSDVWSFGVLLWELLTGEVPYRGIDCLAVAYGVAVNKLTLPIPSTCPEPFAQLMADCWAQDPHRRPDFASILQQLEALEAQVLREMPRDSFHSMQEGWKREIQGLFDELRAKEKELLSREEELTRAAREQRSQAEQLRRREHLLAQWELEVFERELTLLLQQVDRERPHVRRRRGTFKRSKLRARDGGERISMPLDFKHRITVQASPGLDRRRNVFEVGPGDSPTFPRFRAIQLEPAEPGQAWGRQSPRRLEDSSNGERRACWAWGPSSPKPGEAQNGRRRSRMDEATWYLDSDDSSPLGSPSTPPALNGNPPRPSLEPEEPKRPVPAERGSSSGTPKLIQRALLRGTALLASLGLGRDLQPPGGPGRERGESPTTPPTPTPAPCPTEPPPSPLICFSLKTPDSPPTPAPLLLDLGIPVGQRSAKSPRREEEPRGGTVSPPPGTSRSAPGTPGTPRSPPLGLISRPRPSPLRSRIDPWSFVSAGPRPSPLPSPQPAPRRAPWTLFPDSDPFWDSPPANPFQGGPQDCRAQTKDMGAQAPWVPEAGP
Chain of Maternal embryonic leucine zipper kinase (Homo sapiens) (Q14680 whole entry, looked up): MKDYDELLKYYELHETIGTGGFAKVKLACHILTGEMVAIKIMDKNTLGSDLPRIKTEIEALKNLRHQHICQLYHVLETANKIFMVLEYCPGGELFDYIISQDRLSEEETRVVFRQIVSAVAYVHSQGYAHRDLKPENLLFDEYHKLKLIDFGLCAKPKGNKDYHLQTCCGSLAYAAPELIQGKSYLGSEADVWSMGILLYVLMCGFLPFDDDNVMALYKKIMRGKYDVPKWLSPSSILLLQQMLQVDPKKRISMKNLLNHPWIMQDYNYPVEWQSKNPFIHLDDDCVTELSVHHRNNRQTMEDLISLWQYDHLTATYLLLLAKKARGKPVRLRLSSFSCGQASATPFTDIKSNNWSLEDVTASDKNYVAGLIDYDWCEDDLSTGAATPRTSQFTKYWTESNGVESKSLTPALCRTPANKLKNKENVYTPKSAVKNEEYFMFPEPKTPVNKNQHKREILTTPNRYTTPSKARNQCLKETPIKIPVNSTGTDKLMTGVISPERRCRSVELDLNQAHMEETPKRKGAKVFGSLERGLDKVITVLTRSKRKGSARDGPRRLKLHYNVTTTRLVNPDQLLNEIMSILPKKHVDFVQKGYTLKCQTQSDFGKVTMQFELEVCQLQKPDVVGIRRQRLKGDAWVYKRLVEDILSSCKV
Chain of Calcium/calmodulin-dependent protein kinase kinase 2 (Homo sapiens) (Q96RR4 2-588 limits assumed): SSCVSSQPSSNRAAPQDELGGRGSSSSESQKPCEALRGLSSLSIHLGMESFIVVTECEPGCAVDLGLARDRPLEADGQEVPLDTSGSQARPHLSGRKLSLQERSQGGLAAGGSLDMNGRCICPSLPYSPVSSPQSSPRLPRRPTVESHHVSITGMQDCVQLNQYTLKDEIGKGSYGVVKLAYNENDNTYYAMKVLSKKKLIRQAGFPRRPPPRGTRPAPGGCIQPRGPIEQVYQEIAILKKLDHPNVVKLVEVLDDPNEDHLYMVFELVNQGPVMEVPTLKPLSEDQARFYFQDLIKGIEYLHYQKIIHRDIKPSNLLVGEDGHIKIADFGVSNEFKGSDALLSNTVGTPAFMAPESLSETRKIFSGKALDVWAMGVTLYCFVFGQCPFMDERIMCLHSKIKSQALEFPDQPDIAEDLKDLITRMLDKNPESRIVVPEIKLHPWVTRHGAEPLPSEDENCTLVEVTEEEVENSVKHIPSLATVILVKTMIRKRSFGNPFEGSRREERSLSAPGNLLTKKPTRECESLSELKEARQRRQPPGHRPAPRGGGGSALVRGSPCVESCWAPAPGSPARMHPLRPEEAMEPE
Chain of MAP kinase-activated protein kinase 2 (Homo sapiens) (P49137 whole entry, looked up): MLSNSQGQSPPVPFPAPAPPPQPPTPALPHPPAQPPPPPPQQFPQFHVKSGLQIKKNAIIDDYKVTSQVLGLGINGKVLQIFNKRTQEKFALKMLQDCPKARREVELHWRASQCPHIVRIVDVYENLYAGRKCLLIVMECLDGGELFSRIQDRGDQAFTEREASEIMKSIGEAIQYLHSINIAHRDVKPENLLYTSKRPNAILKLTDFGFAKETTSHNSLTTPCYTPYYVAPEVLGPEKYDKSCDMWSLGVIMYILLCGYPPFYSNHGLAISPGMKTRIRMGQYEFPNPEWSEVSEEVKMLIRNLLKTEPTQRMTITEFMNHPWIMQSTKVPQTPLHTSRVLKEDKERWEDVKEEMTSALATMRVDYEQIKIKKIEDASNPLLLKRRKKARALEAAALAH

Structure (SMILES): C[C@@H](N)[C@H]1CC[C@H](C(=O)Nc2ccncc2)CC1
- residual activity [1]: 104%
- residual activity [2]: 105%
- inhibition [3]: 67%
- residual activity [4]: 88%
- residual activity [5]: 102%
- inhibition [6]: 110%
- inhibition [7]: 22%
- residual activity [8]: 96%
- residual activity [9]: 79%
- inhibition [10]: 7%
- residual activity [11]: 106%
- inhibition [12]: 99%
- residual activity [13]: 94%

Structure (SMILES): Cc1cncc2cccc(S(=O)(=O)N3CCCNC[C@@H]3C)c12
- IC50 [14]: 104 nM

Structure (SMILES): CC1=C(C(=O)Nc2cc3cn[nH]c3cc2F)C(c2ccc(C(F)(F)F)cc2)CC(=O)N1 (centres undefined)
- residual activity [15]: 91%
- residual activity [16]: 98%
- inhibition [17]: inactive
- residual activity [18]: 70%
- residual activity [19]: 120%

From ChEMBL document CHEMBL5705888, “Substrate specificity and inhibitors of LRRK2, a protein kinase mutated in Parkinson's disease” (Biochem J, 2009)
